Fewer than 10 of roughly 190,000 compounds were called active.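 How the source made its calls: active means over 50% inhibition of intestinal alkaline phosphatase at 20 µM in the single-dose screen; inactive means the rest.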 Only a sample is shown.
test system: alkaline phosphatase, intestinal [Bos taurus]; test: bovine intestinal alkaline phosphatase inhibitors, primary screen, selectivity assay for TNAP inhibitor project, biochemical, bovine IAP, CDP-star luminescence (AID 1019); conditions: purified bovine IAP, 30 min, at 20 µM, stronger effect = higher value
Summary of the method: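 Assay system – bovine IAP enzyme · Quantity – bovine IAP at 1/65,000,000 final dilution · Detection – CDP-star luminescence signal · Times – 30 min reaction at room temperature · Also added – CDP-star substrate at 30 µM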

inhibition, inactive:
CC(C)C(=O)Nc1ccc2oc(=O)ccc2c1 7%
CCOC(=O)/C(C#N)=C/c1ccc(N2CCCCC2)cc1 11.8%
CC(C)(c1ccccc1)c1ccc(OCCN)cc1 14.7%
COC(=O)Cc1ccc(NC(=S)NCc2ccco2)cc1 4%
COc1ccc(/C=N/N=C2/C(=O)Nc3ccccc32)cc1O 5%
COc1cc(NS(=O)(=O)c2ccc(NC(=O)CN3C(=O)c4ccccc4C3=O)cc2)ncn1 3.8%
CN(C)CCN=c1cc(-c2ccccc2)oc2ccc(Cl)cc12 -8.9%
CC(C)(C)NC(=O)c1ccc(Cn2cc(C(F)(F)F)ccc2=O)cc1 4.3%
Oc1ccc(N2CCN(C(=S)NCc3ccccc3)CC2)cc1 6.1%
CCCCN(CC)CCCNC(=O)c1ccc(CSc2nc3ccncc3[nH]2)cc1 -24%
O=C(CCc1ccccc1)Nc1nn[nH]n1 5.5%
CC1CCCN(CC(O)COc2ccc3c(c2)OCO3)C1 (stereo not given) 3.1%
Cc1ccccc1C1CC(c2cccs2)=NN1S(C)(=O)=O (stereo not given) 18.1%
CCN(c1ccccc1)S(=O)(=O)c1ccc2[nH]c(=O)[nH]c2c1 3.4%
O=S(=O)(NCCc1ccc(F)cc1)c1cccc2cccnc12 10.8%
COc1cc(/C=C/C(=O)OCC(=O)N2CCOCC2)ccc1OCC#N -7.3%
O=C(Cn1cnc2ccccc21)N/N=C/c1ccco1 -22.7%
CC1CC(C)CN(CCC(=O)Nc2ccc3c(c2)CCC3)C1 (stereo not given) -14.7%
O=C(COC(=O)/C=C/c1ccc(S(=O)(=O)N2CCCCCC2)cc1)NCc1ccccc1Cl 14.5%
CCCNC(=O)NC(=O)COC(=O)CC(NC(N)=O)c1ccc(Cl)cc1 (stereo not given) 7.6%
Cc1c(C=O)c2ccccc2n1CC(=O)O -6.7%
CCn1nc(C)c(CN2CCN(Cc3ccc(OC)c(C)c3C)C(CCO)C2)c1C (stereo not given) -4.7%
COc1ccc(C2CC(c3cccs3)Nc3nnnn32)cc1 (stereo not given) 16.6%
CCN(CC)C(=O)N(CC)Cc1ccccc1 -1.7%
Cc1ccc(Nc2c(F)c(F)c(F)c(F)c2C(=O)O)c(C)c1 1.3%
C=CCN(c1ccc(Cl)cc1)S(=O)(=O)c1cccc(C(=O)OCC(=O)N(C)C)c1 -6.8%
Cn1cc(-c2ccccc2)cc(C#N)c1=O -3.4%
CC(C)(C)n1ncc2c(=O)n(Cc3ccc(Cl)cc3)cnc21 -1.6%
CCCCCCCNc1nc(Cl)nc(NCCO)n1 -10.7%
CCOC(=O)C1(Cc2ccccc2C(F)(F)F)CCN(C(=O)c2cc(C)n(C)n2)CC1 -5.4%
CCN(CC)CCNc1nc(-c2ccc(OC(F)F)cc2)c(C)s1 -8.2%
O=C(Nc1cccc(F)c1)c1coc(=O)c(Br)c1 13.2%
COC(=O)c1ccc(C(=O)OC)c(NC(=S)N2CCN(c3ccc(F)cc3)CC2)c1 -5.9%
CC(NC(=O)CCC(=O)N1CCN(S(=O)(=O)c2ccc(Cl)cc2)CC1)c1ccccc1 (stereo not given) -56.8%
COc1cc(C(=S)NC2CCCCC2)ccc1O 5.4%
CCOc1ccc(NC(=S)NC(=O)/C=C/c2ccc(OC)cc2)c([N+](=O)[O-])c1 -34%
C=CCO/N=C/C1=C(O)C(C(=O)OC)C(C)(C)CC1=O (stereo not given) -21.8%
CC(NC(=O)CC1SC(N)=NC1=O)c1ccccc1 (stereo not given) -8.1%
C/C(=N\NC(=O)c1ccc(CSc2nc(C)cc(C)n2)cc1)C1CCCCC1 -2.1%
COc1ccc(OC)c(CNC(=O)c2cc(=O)[nH]c3ccc(S(=O)(=O)N4CCCC4)cc23)c1 9.9%
Cc1cccc(NC(=O)c2nnn(-c3cccc(C(F)(F)F)c3)c2N)c1 6.8%
CCOC(=O)N1CCN(C(=O)C2CCN(Cc3ccc(OC)cc3OC)CC2)CC1 3.5%
O=C(NCCc1ccccc1)C1CCN(S(=O)(=O)c2ccc(Br)s2)CC1 2.9%
CSc1nc2c(c(=O)[nH]1)C(c1cccc(Cl)c1Cl)CC(=O)N2 (stereo not given) -12.6%
Cc1ccc(CCC(=O)Nc2ncc(Cc3cc(Cl)ccc3Cl)s2)o1 5.3%
